Shown is part of a subset that was picked to be rich in hits.
T cruzi growth-1 – T. cruzi intracellular proliferation inhibitors, primary screen, cell-based, beta-gal Tulahuen parasites, NIH3T3 host, luminescence; T. cruzi beta-gal in NIH3T3, GalScreen luminescence, 90 h; inhibition, % at 8.34 µM; 77,000 tested, 5.9% active;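 active means mean inhibition above about 93%, with at least 55% of replicates each passing it, limit read from the data, passing the limit was not always enough; inconclusive means only one of those two conditions holds; inactive means neither condition holds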
KDM4C inh – inhibitors of GASC-1 (KDM4C) histone demethylase, primary screen, biochemical, single concentration HTS | Lysine-specific demethylase 4C (Homo sapiens), Q9H3R0 | GST-KDM4C 2-372, H3K9me3 peptide, LANCE TR-FRET | inhibition, % at 12.5 µM | 96,000 tested, 0.15% active | AID 720574, 2013;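 active means mean replicate inhibition above about 25%, with at least 55% of replicates also reaching it, limit read from the data, passing the limit was not always enough; inconclusive means only one of those two conditions met; inactive means neither condition met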
Target sequence (Q9H3R0 2-372 limits assumed): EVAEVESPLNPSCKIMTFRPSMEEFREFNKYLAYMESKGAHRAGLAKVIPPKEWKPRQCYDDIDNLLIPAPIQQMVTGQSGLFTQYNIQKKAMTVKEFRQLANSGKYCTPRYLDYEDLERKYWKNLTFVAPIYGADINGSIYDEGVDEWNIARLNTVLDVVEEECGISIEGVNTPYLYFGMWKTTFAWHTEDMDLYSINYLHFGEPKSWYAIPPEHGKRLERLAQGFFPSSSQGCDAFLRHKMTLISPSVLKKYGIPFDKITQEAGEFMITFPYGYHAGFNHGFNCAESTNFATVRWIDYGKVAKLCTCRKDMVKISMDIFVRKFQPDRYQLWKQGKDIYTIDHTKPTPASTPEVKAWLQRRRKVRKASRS
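Assay system: GST-GASC-1 enzyme fragment 2-372 | Amount: 10 nM enzyme | Medium: HEPES buffer, pH 7.5, plus ascorbate | Reagent: H3K9me3 peptide substrate, Fe(II), 2-oxoglutarate | Doses: Single-point compound screen | Incubation: 30 min demethylation and 1 h detection at room temperature | Measured by: LANCE TR-FRET, excitation 340 nm, emissions 618 and 671 nm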
IDH1 R132H inh – inhibitors of IDH1 R132H reductase, primary screen, biochemical, plate reader, single point | 70,000 tested, 0.18% active | diaphorase/resazurin fluorescence, 60 min | inhibition, % at 10 µM; in the data active means inhibition above about 34%; inconclusive means no clear call, values can overlap the other calls; inactive means below about 11%;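 further: 0% = DMSO and 100% = no enzyme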
T cruzi growth-2 – T. cruzi intracellular proliferation inhibitors, confirmation, cell-based, NIH3T3 host, beta-gal parasite, luminescence, cherry-pick. shares compounds with T cruzi growth-1. T. cruzi beta-gal in NIH3T3, GalScreen luminescence, 90 h. inhibition, % at 8.35 µM. 5,600 tested, 72% active. AID 651739, 2012;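 active means mean replicate inhibition above about 95% and at least 55% of replicates individually reaching it, limit read from the data; inconclusive means only one of the two criteria is met; inactive means neither criterion is met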
T cruzi growth-3 – inhibitors of intracellular T. cruzi replication, confirmation, NIH3T3 host cells, beta-gal parasites, cherry-pick, set 2 | 5,600 tested, 21% active | T. cruzi beta-gal in NIH3T3, GalScreen luminescence, 90 h | inhibition, % at 2.09 µM | AID 651740, 2012 | shares compounds with T cruzi growth-1;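 active means mean inhibition above about 95%, with at least 55% of replicates also reaching it, limit read from the data; inconclusive means meets just one of the two conditions; inactive means meets neither condition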;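 further: plate controls were neutral control median for no effect and positive control median for full effect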
3T3 cytotox – cytotoxicity in mouse NIH/3T3 fibroblasts, confirmation, cytotoxicity control for T. cruzi proliferation inhibitor project, cell-based, cherry-pick, single point; shares compounds with T cruzi growth-1; NIH/3T3 viability, CellTiter-Glo ATP luminescence, 90 h; cytotoxicity (signal decrease), % at 8.35 µM; 5,600 tested, 14% active; AID 651742, 2012;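 active means mean signal decrease across replicates above about 35% based on untreated-well scatter, with enough replicates individually passing, limit read from the data; inconclusive means no rule stated though some were filed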;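 further: 0% = median of neutral control wells and 100% = median of positive control wells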
NIH3T3 tox 2 – NIH/3T3 fibroblast cytotoxicity, confirmation, cytotoxicity control, cell-based, cherry-pick, single point, set 2 | inhibition, % at 24.9 µM | 5,600 tested, 56% active | shares compounds with T cruzi growth-1 | NIH/3T3 viability, CellTiter-Glo ATP luminescence, 90 h;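 active means mean loss of cell viability signal at or above a set limit, and enough replicates individually reaching it; inconclusive means meets only the mean limit or only the replicate share; inactive means meets neither condition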;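 further: 0% = median of neutral control wells and 100% = median of positive control wells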
The depositor's hits bear a star; ! = not confirmed by another sample.

Cc1ccc(NC(=O)COc2ccc3c(=O)c(-c4ccccc4Cl)coc3c2)cc1 was read as IDH1 R132H inh -1.
`c1ccc(CCc2nn3c(COc4ccccc4)nnc3s2)cc1` gave IDH1 R132H inh -1.
CCS(=O)(=O)N1CCCCN2[C@@H](CO)[C@@H](c3ccc(-c4ccc(C#N)cc4)cc3)[C@@H]2C1 was read as T cruzi growth-1 99*, KDM4C inh -2, T cruzi growth-2 65, T cruzi growth-3 24, 3T3 cytotox 17 and NIH3T3 tox 2 39*.
`O=C(CSc1nnc(-c2ccccc2Cl)o1)c1ccc2c(c1)OCCO2` gave IDH1 R132H inh 0.
Screening COc1cccc(S(=O)(=O)N2CCCCN3[C@H](CO)[C@@H](c4ccc(C#CC5CC5)cc4)[C@@H]3C2)c1 returned T cruzi growth-1 inconclusive, KDM4C inh -1, T cruzi growth-2 107*, T cruzi growth-3 100*, 3T3 cytotox 11 and NIH3T3 tox 2 22.
Screening O=C(C[C@H]1C[C@@H]2c3cc(NC(=O)c4ccc5c(c4)OCO5)ccc3O[C@@H]2[C@H](CO)O1)NCc1ccc(Oc2ccccc2)cc1 returned T cruzi growth-1 177*, KDM4C inh -2, IDH1 R132H inh -1, T cruzi growth-2 99*, T cruzi growth-3 38, 3T3 cytotox -15 and NIH3T3 tox 2 45*.
Screening COc1ccc(OC)c(S(=O)(=O)N2CCC(C(=O)Nc3ccc(Cl)c(C(F)(F)F)c3)CC2)c1 returned IDH1 R132H inh 0.
Screening CC(C)NC(=O)N1CCCCN2[C@H](CO)[C@H](c3ccc(C#Cc4ccccc4)cc3)[C@H]2C1 returned T cruzi growth-1 107*, KDM4C inh -1, T cruzi growth-2 106*, T cruzi growth-3 105*, 3T3 cytotox 41* and NIH3T3 tox 2 107*.
`C[C@@H]1CN([C@@H](C)CO)C(=O)c2cc(N(C)C)ccc2O[C@@H](C)CCCCO[C@@H]1CN(C)Cc1ccc2c(c1)OCO2` gave T cruzi growth-1 101*!, KDM4C inh 4, T cruzi growth-2 inconclusive, T cruzi growth-3 -25, 3T3 cytotox 0 and NIH3T3 tox 2 11.
For COc1ccccc1-n1nnnc1SCC(=O)Nc1ccccc1SC the results were IDH1 R132H inh 0.
For C[C@@H]1CN([C@@H](C)CO)S(=O)(=O)c2ccc(Br)cc2O[C@@H]1CN(C)Cc1ccccc1 the results were T cruzi growth-1 62, KDM4C inh -1 and IDH1 R132H inh -1.
CSc1ccccc1NC(=O)CN(c1ccc(Cl)cc1)S(C)(=O)=O was read as IDH1 R132H inh 0.
For COc1ccc(S(=O)(=O)N(C)C[C@H]2OCCCC[C@H](C)Oc3ccc(NS(=O)(=O)c4ccccc4)cc3C(=O)N([C@@H](C)CO)C[C@H]2C)cc1 the results were T cruzi growth-1 92 and KDM4C inh -1.
COc1ccc(Cl)cc1N(CC(=O)Nc1ccc(C(F)(F)F)cc1)S(C)(=O)=O was read as IDH1 R132H inh 0.
For C/C=C/c1ccc2c(c1)O[C@H](CN(C)C(=O)Nc1cccc(F)c1)[C@@H](C)CN([C@H](C)CO)S2(=O)=O the results were T cruzi growth-1 80, KDM4C inh -2 and IDH1 R132H inh -2.
Screening COCC(=O)N1CC[C@@H]2[C@H]1c1cc(-c3ccccc3)ccc1N(C)[C@H]2CO returned T cruzi growth-1 105*, KDM4C inh 0, T cruzi growth-2 102*, T cruzi growth-3 85, 3T3 cytotox -9 and NIH3T3 tox 2 2.
For C/C=C/c1ccc2c(c1)O[C@@H](CN(C)Cc1ccc(F)cc1)[C@@H](C)CN([C@@H](C)CO)S2(=O)=O the results were T cruzi growth-1 91, KDM4C inh 0 and IDH1 R132H inh -2.
COc1ccc(S(=O)(=O)Nc2ccc3c(c2)C(=O)N([C@@H](C)CO)C[C@H](C)[C@@H](CN(C)S(=O)(=O)c2ccc(OC)cc2)OCCCC[C@H](C)O3)cc1 was read as T cruzi growth-1 inconclusive, KDM4C inh -3, IDH1 R132H inh 2, T cruzi growth-2 104*, T cruzi growth-3 53, 3T3 cytotox 19 and NIH3T3 tox 2 -2.
`COc1ccccc1N1C(=O)CC(SCC(=O)Nc2ccc(F)cc2)C1=O` (stereo not given) gave IDH1 R132H inh 0.
CCC(=O)N1CCCCN2[C@H](CO)[C@@H](c3ccc(-c4cccc(C(=O)N(C)C)c4)cc3)[C@@H]2C1 was read as T cruzi growth-1 -7 and KDM4C inh 0.
For COc1ccccc1C#Cc1ccc2c(c1)O[C@H](CN(C)Cc1ccccc1)[C@@H](C)CN([C@@H](C)CO)S2(=O)=O the results were T cruzi growth-1 121*, KDM4C inh -3, IDH1 R132H inh 0, T cruzi growth-2 99*, T cruzi growth-3 111*, 3T3 cytotox 11 and NIH3T3 tox 2 99*.
For COc1ccc(-n2c(SCC(=O)NC3CCCCC3)nnc2-c2cccs2)cc1 the results were IDH1 R132H inh 0.
`CC(C)NC(=O)Nc1cccc2c1O[C@@H](CN(C)Cc1ccc(Oc3ccccc3)cc1)[C@H](C)CN([C@H](C)CO)C2=O` gave T cruzi growth-1 70, KDM4C inh -1 and IDH1 R132H inh 0.
`COc1ccccc1-c1ccc([C@@H]2[C@@H](CO)N3CCCCN(C(=O)CN4CCOCC4)C[C@@H]23)cc1` gave T cruzi growth-1 114*, KDM4C inh 1, T cruzi growth-2 39, T cruzi growth-3 -29, 3T3 cytotox 3 and NIH3T3 tox 2 26*.
For O=C(NCCN1CCCC1)[C@H]1[C@H](CO)[C@H]2Cn3c(cccc3=O)[C@@H]1N2C(=O)c1ccccc1 the results were T cruzi growth-1 96*, KDM4C inh 1, T cruzi growth-2 -7, T cruzi growth-3 -25, 3T3 cytotox -9 and NIH3T3 tox 2 -20.
O=C(Cn1cnc2ccccc2c1=O)Nc1ccc2c(c1)oc1ccccc12 was read as IDH1 R132H inh 0.

Source: PubChem
